Screening results deposited in PubChem BioAssay by several laboratories.
GRIN3A LBD mod: binders of NR3A ligand-binding domain, primary screen, biophysical, differential scanning fluorimetry, uHTS. Glutamate receptor ionotropic, NMDA 3A (GRIN3A) ligand-binding domain. NR3A LBD differential scanning fluorimetry, Tm shift; 0% = protein alone, 100% = glycine-bound protein. Tm shift relative to glycine control, % at 25 µM. 2.5% of 340,000 active. AID 1259313, 2017;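 active = melting temperature shift of at least 10% of the positive control shift, at one fixed dose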
UCH37 inh: inhibitors of human UCH37 deubiquitinase, primary screen, biochemical, Ub-AMC cleavage, fluorescence | Ubiquitin carboxyl-terminal hydrolase isozyme L5 (Homo sapiens), Q9Y5K5 | 0.33% of 330,000 active | AID 588478, 2011 | inhibition, % (concentration not given with the values) | purified proteasome/UCH37;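 active = mean inhibition over replicate wells above about 20%, limit read from the data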;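 also: 0% = compound-free wells with enzyme and 100% = wells lacking proteasome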
Target sequence (Q9Y5K5 whole entry, looked up): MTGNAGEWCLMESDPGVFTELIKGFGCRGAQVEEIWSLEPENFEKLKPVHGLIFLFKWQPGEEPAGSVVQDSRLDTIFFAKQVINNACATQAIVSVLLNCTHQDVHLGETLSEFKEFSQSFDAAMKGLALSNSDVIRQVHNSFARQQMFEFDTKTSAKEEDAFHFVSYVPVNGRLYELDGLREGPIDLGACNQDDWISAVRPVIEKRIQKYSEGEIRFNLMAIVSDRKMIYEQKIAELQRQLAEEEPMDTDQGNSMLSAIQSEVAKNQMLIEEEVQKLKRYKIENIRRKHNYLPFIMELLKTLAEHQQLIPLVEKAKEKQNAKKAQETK
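Material: human UCH37 enzyme supplied as purified proteasome complex / Amount: 0.15 nM proteasome as dispensed / Buffer or medium: pH 7.4 Tris-HCl (50 mM) with ovalbumin, ATP-MgCl2, DTT / Times: preincubation 30 min, reaction 25 min, room temperature / Technique: AMC fluorescence from Ub-AMC cleavage, excitation 355 nm, emission 460 nm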
ATG4B inh: ATG4B protease inhibitors, primary screen, biochemical, fluorescence, uHTS | Cysteine protease ATG4B (Homo sapiens), Q9Y4P1 | ATG4B cleavage of LC3-PLA2, NBD-HPC fluorescence, 1 h | inhibition, % at 8.33 µM | 0.51% of 340,000 active; in the data active = inhibition above about 40%
NadD block: inhibitors of S. aureus NadD, primary screen, biochemical, colorimetric, uHTS | 0.78% of 360,000 active | inhibition, % at 20 µM | purified NadD enzyme, colorimetric absorbance read-out; in the data active = inhibition above about 26%
SENP1 inh: human SENP1 catalytic domain inhibitors, primary screen, biochemical, FRET, uHTS. recombinant SENP1 catalytic domain, CyPet-SUMO1-YPet FRET cleavage. 0.21% of 360,000 active. inhibition, % at 10 µM. Sentrin-specific protease 1 (Homo sapiens), Q9P0U3;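 active = inhibition at least 30% at 10 µM, raw YFP signal under a set limit, fluorescence ratio 0.5 to 1.5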;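 also: 0% = enzyme with DMSO and 100% = no enzyme wells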
Target sequence (Q9P0U3 419-644 limits assumed): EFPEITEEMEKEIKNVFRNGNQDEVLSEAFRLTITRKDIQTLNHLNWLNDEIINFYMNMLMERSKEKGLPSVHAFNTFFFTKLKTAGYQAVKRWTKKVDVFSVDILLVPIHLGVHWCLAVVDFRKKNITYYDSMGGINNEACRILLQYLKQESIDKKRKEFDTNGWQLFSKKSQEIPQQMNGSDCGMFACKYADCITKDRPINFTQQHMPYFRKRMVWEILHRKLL
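Test system: recombinant human SENP1 catalytic domain, His6-tagged / Medium: pH 8 Tris buffer with EDTA, NaCl, BME, BSA, NP40, catalase / Also added: SUMO1 FRET substrate flanked by Cypet and Ypet, 25 nM / Times: 50 min reaction at room temperature / Signal: FRET, CFP and YFP emission / Control set: no-enzyme low control and enzyme-plus-DMSO high control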
NadD inh conf: inhibitors of S. aureus NadD, confirmation, biochemical, colorimetric, single concentration | shares compounds with NadD block | purified S. aureus NadD, colorimetric enzyme assay | inhibition, % at 20 µM | 13% of 2,000 active | AID 624309, 2012; in the data active = inhibition mostly above about 42%, no sharp cut-off; inactive = mostly below about 42%
Numbers without * were called inactive; i = inactive; . = no result given. Compounds with a hit are over-represented: about 3.6% of the library has one in this group of screens.

SMILES	GRIN3A LBD mod	UCH37 inh	ATG4B inh	NadD block	SENP1 inh	NadD inh conf
Nc1nc(-c2ccc(NC(=O)c3ccco3)cc2)cs1	2.2	-1.4	3.1	-5.0	-1.9	.
CCN(CC)c1ccc(C=c2sc3nnc(-c4ccccc4Cl)n3c2=O)cc1	.	8.3	.	.	.	.
Cc1ccc(NC(=O)CN(C)Cc2nc3c(Br)cc(Br)cc3c(=O)[nH]2)cc1	2.3	1.0	-6.3	28.7*	-15.1	-1.1
COc1ccc(/C=c2/sc3n(c2=O)C(c2ccccc2OC)C2=C(N=3)c3ccccc3CC2)cc1O (configuration not stated)	4.4	.	0.4	52.6*	-32.7	26.9
Cc1ccc(C)c2nc(N3CCCC3)c(C#N)cc12	1.0	-10.6	-8.0	31.8*	-23.7	10.9
O=C(O)COc1ccc(/C=N/NC(=O)c2ccc(-c3csc(Nc4ccc(Cl)cc4)n3)cc2)cc1	5.4	.	-2.4	71.4*	-4.3	9.3
CC1(C)CC(=O)C2=C(C1)OC(N=CN1CCOCC1)=C(C#N)C2c1ccccc1 (configuration not stated)	.	-0.5	.	.	.	.
O=C(O)c1ccc(NS(=O)(=O)c2cccc3cccnc23)cc1	-2.7	6.8	0.7	-12.8	1.7	.
FC(F)(F)c1cc(-c2ccco2)nc(NCc2ccco2)n1	0.1	-7.3	15.8	34.0*	-21.2	39.8
COc1ccc(CCNC(=O)CC(C)=NNC(=O)Cc2cccc3ccccc23)cc1OC	.	1.3	.	.	.	.
CC1=CS/C(=C(/C#N)C(=O)N2CCOCC2)N1c1ccccc1	-1.2	2.4	-6.9	-4.3	-0.8	.
Clc1cccc(Cc2c(-c3cccc(Br)c3)nc3ccc(Br)cn23)c1	.	.	.	30.2*	10.4	43.7
COc1ccccc1/C=N/NC(=S)NCc1ccco1	0.5	.	-7.7	-0.2	-2.5	.
Cc1ccc(C=NNc2ccc3c(C(F)(F)F)cc(C(F)(F)F)nc3n2)cc1	.	3.8	.	.	.	.
O=C(N/N=C/c1cccc(Oc2ccccc2)c1)c1cc[n+]([O-])cc1	-2.6	.	-12.2	1.1	0.4	.
O=C(Nc1cccc(-c2nc3ccccc3s2)c1)c1cc(-n2cnnc2)ccc1Cl	-5.9	3.8	-20.1	39.6*	-4.3	0.8
COc1cccc(C(=O)NN=Cc2ccc(Oc3ccc([N+](=O)[O-])cn3)c(OC)c2)c1	.	3.6	.	.	.	.
N#Cc1c(N=Cc2ccc(-c3ccccc3C(=O)O)o2)sc2c1CCCC2	.	8.9	.	.	.	.
CC1(C)CC(=O)C2=C(C1)c1c(ccc3ccccc13)NC2c1ccc(OCC(=O)O)cc1 (configuration not stated)	0.3	i	2.2	3.5	-62.1	.
Cc1nn(-c2ccc(Cl)cc2)c(Cl)c1/C=N/NC(=O)c1ccc(NS(=O)(=O)c2cccs2)cc1	13.8*	.	-7.0	41.3*	-5.0	62.8*
CCOc1ccc(CCN2C(=S)N([C@@H](Cc3ccccc3)CN3CCC[C@@H]3CN3C(=S)NC[C@@H]3Cc3ccc(O)cc3)C[C@@H]2CC(C)C)cc1	.	.	.	31.3*	3.5	7.4
Nc1nonc1-n1nnc(C(=O)NN=Cc2ccccc2Cl)c1CSc1ccccc1	.	4.5	.	.	.	.
Cc1cc(-c2csc(NC(=O)c3ccc(=O)[nH]c3)n2)c(C)n1Cc1ccccc1	-2.3	-7.1	-3.8	48.1*	-12.1	39.7
CC1(C)C2CC=C(C=NNC(=O)c3ccc(O)cc3)C1C2 (configuration not stated)	.	4.9	.	.	.	.
O=C(NN=Cc1ccco1)c1cc2ccccc2o1	.	9.1	.	.	.	.
SMILES	GRIN3A LBD mod	UCH37 inh	ATG4B inh	NadD block	SENP1 inh	NadD inh conf
COc1ccc(S(=O)(=O)N(C)C[C@@H]2OCCCC[C@H](C)Oc3ccc(NC(=O)Nc4ccc(C(F)(F)F)cc4)cc3C(=O)N([C@H](C)CO)C[C@H]2C)cc1	.	.	.	30.3*	1.0	-3.0
COc1ccc(CNC(=O)CC(C)=NNC(=O)c2ccc([N+](=O)[O-])cc2Cl)cc1	.	2.1	.	.	.	.
Cn1c(=O)n(Cc2ccccc2Cl)c(=O)c2c1[nH]c(=S)n2C	1.6	4.1	-2.8	39.1*	1.0	32.5
O=c1c2c(-c3ccco3)csc2nc(SCc2cn3cccnc3n2)n1-c1ccccc1	-2.1	-29.9	9.6	35.7*	-3.8	7.9
O=C(CSC1=NS(=O)(=O)c2cc(F)ccc2N1)Nc1ccc(F)cc1	-2.0	.	1.9	-8.7	1.0	.
CC1(C)OC(c2ccccc2)=C/C(=C/C=NNC(=O)c2ccncc2)O1	.	13.0	.	.	.	.
Cc1cccc(N2CCN(C(=O)c3ccc4c(c3)NC(=O)C(CSCc3cccc(F)c3)N4)CC2C)c1 (configuration not stated)	1.2	.	-9.1	49.1*	34.7	70.0*
COC(=O)CCCC1=CC2=CC(=O)C(C)(OC(=O)c3cccs3)C(=O)C2=CN1Cc1ccc2c(c1)OCO2 (configuration not stated)	-1.8	2.1	-2.2	35.6*	-23.1	27.7
COC(=O)c1cnn(-c2ccc(Cl)cc2)c1C=NNC(N)=S	.	4.4	.	.	.	.
COc1cc(C(=O)Oc2ccccc2C=NNC(=O)c2ccc(C)cc2)cc(OC)c1OC	.	-2.6	.	.	.	.
O=[N+]([O-])c1ccc(Nc2nc(N/N=C\c3ccc4c(c3)OCO4)nc(N3CCCCC3)n2)cc1	13.3*	.	2.8	45.3*	1.0	19.9
O=C(Nc1ccc(Cl)c(Cl)c1)Nc1ccc([N+](=O)[O-])cn1	-14.3	.	-4.5	34.1*	8.9	6.0
O=[N+]([O-])c1cc(Br)c(O)c(C=NNc2nnnn2-c2cccc3ccccc23)c1	.	12.2	.	.	.	.
COC(=O)N/N=C1\CCCc2ccccc21	8.0	.	-4.4	0.5	0.3	.
C=CCn1c(C)cc(-c2csc(NC(=O)CCc3nc4ccccc4c(=O)[nH]3)n2)c1C	3.2	4.9	-22.4	51.6*	-12.6	28.3
COc1ccc(/C=C2\Sc3ccc(C(=O)NCCN4CCCCCC4)cc3N(C)C2=O)cc1	-4.8	3.6	19.5	47.1*	-19.5	7.8
Cc1ccc(C2C(C=Nc3c(C)n(C)n(-c4ccccc4)c3=O)=C(c3ccccc3)Oc3ccccc32)cc1 (configuration not stated)	2.4	7.1	0.5	37.8*	0.8	10.9
Cc1csc(NC(=O)c2cc(-c3ccco3)nc3ccccc23)n1	-1.6	-28.6	19.5	75.3*	15.7	52.9*
COc1ccc2c(Cl)c(C(=O)NCCCn3ccnc3)sc2c1Cl	0.7	-2.3	0.9	35.7*	1.7	7.4
COc1ccc(-c2csc(N3N=C(C)C(C)C3=O)n2)cc1 (configuration not stated)	-0.8	-0.2	-3.4	-3.0	3.4	.
